In assay [1] the test system is Pseudomonas aeruginosa. Kind of assay: Antimicrobial activity against Pseudomonas aeruginosa MTCC 741 at 1 mg/disc after 24 hrs by disc diffusion assay. It is filed as functional. The essentials: (§1)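 Disc diffusion on Mueller Hinton agar. Inoculum was grown in MHB for 24 h at 37 °C, swabbed onto the plates and dried for 10 min. Discs with 1 mg compound were left 30 min at room temperature for diffusion, then incubated at 37 °C for 24 h. Inhibition zone was read in mm; run twice. Solvent was the negative control, streptomycin the positive control.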
(A growth-free zone around the sample is the usual read-out of agar diffusion tests.)

Assay [2] has as its system Candida albicans. Nature of the assay: Antimicrobial activity against Candida albicans MTCC 227 at 1 mg/disc after 24 hrs by disc diffusion assay. It counts as functional.
Assay [3] concerns Malassezia pachydermatis. Nature of the assay: Antimicrobial activity against Malassezia pachydermatis at 1 mg/disc after 24 hrs by disc diffusion assay. It counts as functional.
The test system of assay [4] is Bacillus subtilis. Nature of the assay: Antimicrobial activity against Bacillus subtilis MTCC 441 after 24 hrs by two fold dilution method. It counts as functional. The note with it: MTCC 441, 24 h. The essentials: (§2)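 Broth two-fold serial dilution in 96-well plates from 1000 to 7.81 µg/mL, compound in DMSO (2%). Inoculum was grown in MHB for 24 h at 37 °C; plates were incubated 24 h at 37 °C. 5 µL of broth was spotted onto MHA; MIC was the lowest concentration with no visible growth on agar. Streptomycin was the positive control.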

Assay [5] has as its system Micrococcus luteus. Kind of assay: Antimicrobial activity against Micrococcus luteus MTCC 106 after 24 hrs by two fold dilution method. It is filed as functional. The note with it: MTCC 106, 24 h. The essentials: as §2
Assay [6] concerns Klebsiella aerogenes. Nature of the assay: Antimicrobial activity against Enterobacter aerogenes MTCC 111 after 24 hrs by two fold dilution method. The note with it: MTCC 111, 24 h. It is filed as functional. The procedure, abridged:
as §2

Assay [7] relates to Staphylococcus aureus. Kind of assay: Antimicrobial activity against Staphylococcus aureus MTCC 96 after 24 hrs by two fold dilution method. It is filed as functional. Conditions: MTCC 96, 24 h. The essentials:
as §2

Assay [8] deals with Salmonella typhimurium. Kind of assay: Antimicrobial activity against Salmonella typhimurium MTCC 1251 after 24 hrs by two fold dilution method. It counts as functional, Salmonella enterica subsp. enterica serovar Typhimurium. Conditions: Salmonella enterica, MTCC 1251, 24 h. The essentials: as §2
Assay [9] has as its system Klebsiella pneumoniae. Kind of assay: Antimicrobial activity against Klebsiella pneumoniae MTCC 109 after 24 hrs by two fold dilution method. It is filed as functional. Conditions: MTCC 109, 24 h. The procedure, abridged:
as §2

The subject of assay [10] is Proteus vulgaris. Nature of the assay: Antimicrobial activity against Proteus vulgaris MTCC 1771 after 24 hrs by two fold dilution method. It is filed as functional. Conditions: MTCC 1771, 24 h. The procedure, abridged:
as §2

Assay [11] has as its system Staphylococcus aureus. Nature of the assay: Antimicrobial activity against methicillin-resistant Staphylococcus aureus MTCC 96 after 24 hrs by two fold dilution method. It counts as functional. Conditions: MTCC 96, 24 h. The essentials:
as §2

Assay [12] relates to Salmonella enterica subsp. enterica serovar Paratyphi B. Nature of the assay: Antimicrobial activity against Salmonella paratyphi B after 24 hrs by two fold dilution method. It is filed as functional. The procedure, abridged:
as §2

Assay [13] deals with Shigella flexneri. Nature of the assay: Antimicrobial activity against Shigella flexneri MTCC 1457 after 24 hrs by two fold dilution method. Conditions: MTCC 1457, 24 h. It is filed as functional. The essentials:
as §2

The subject of assay [14] is Pseudomonas aeruginosa. Kind of assay: Antimicrobial activity against Pseudomonas aeruginosa MTCC 741 after 24 hrs by two fold dilution method. It counts as functional. Conditions: MTCC 741, 24 h. The procedure, abridged: as §2
The test system of assay [15] is Candida albicans. Nature of the assay: Antimicrobial activity against Candida albicans MTCC 227 after 48 to 72 hrs by two fold dilution method. It is filed as functional. The essentials:
(§3)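 Yeast was grown in Sabouraud dextrose broth at 28 °C for 48 h and tested per CLSI reference methods. Two-fold serial dilutions from 1000 to 7.81 µg/mL, compound in DMSO (2%), in 96-well plates, incubated 48–72 h at 28 °C. MIC was the lowest concentration with no visible fungal growth. Ketoconazole was the positive control.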

Assay [16] deals with Malassezia pachydermatis. Kind of assay: Antimicrobial activity against Malassezia pachydermatis after 48 to 72 hrs by two fold dilution method. It counts as functional. The procedure, abridged: as §3
Assay [17] concerns Bacillus subtilis. Nature of the assay: Bactericidal activity against Bacillus subtilis MTCC 441 after 24 hrs by two fold dilution method. It counts as functional. Conditions: MTCC 441, 24 h. The procedure, abridged: (§4)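 Tubes held 5 mL MHB with two-fold dilutions from 1000 to 7.81 µg/mL and were inoculated with 5 × 10^5 to 1 × 10^6 cells in 0.1 mL MHB, incubated without shaking. Turbidity was checked at 20 h, tubes vortexed and re-incubated 4 h.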

Assay [18] deals with Micrococcus luteus. Kind of assay: Bactericidal activity against Micrococcus luteus MTCC 106 after 24 hrs by two fold dilution method. It counts as functional. The note with it: MTCC 106, 24 h. The procedure, abridged: as §4
Assay [19] has as its system Klebsiella aerogenes. Nature of the assay: Bactericidal activity against Enterobacter aerogenes MTCC 111 after 24 hrs by two fold dilution method. It is filed as functional. Conditions: MTCC 111, 24 h. The essentials:
as §4

Assay [20] concerns Staphylococcus aureus. Kind of assay: Bactericidal activity against Staphylococcus aureus MTCC 96 after 24 hrs by two fold dilution method. It is filed as functional. Conditions: MTCC 96, 24 h. The essentials: as §4
Assay [21] concerns Salmonella typhimurium. Nature of the assay: Bactericidal activity against Salmonella typhimurium MTCC 1251 after 24 hrs by two fold dilution method. The note with it: Salmonella enterica, MTCC 1251, 24 h. It is filed as functional, Salmonella enterica subsp. enterica serovar Typhimurium. The essentials: as §4
Assay [22] concerns Klebsiella pneumoniae. Kind of assay: Bactericidal activity against Klebsiella pneumoniae MTCC 109 after 24 hrs by two fold dilution method. It is filed as functional. Conditions: MTCC 109, 24 h. The essentials:
as §4

The subject of assay [23] is Proteus vulgaris. Kind of assay: Bactericidal activity against Proteus vulgaris MTCC 1771 after 24 hrs by two fold dilution method. It counts as functional. The note with it: MTCC 1771, 24 h. The procedure, abridged:
as §4

The test system of assay [24] is Staphylococcus aureus. Nature of the assay: Bactericidal activity against methicillin-resistant Staphylococcus aureus MTCC 96 after 24 hrs by two fold dilution method. It is filed as functional. The note with it: MTCC 96, 24 h. The procedure, abridged: as §4
For assay [25], the system named is Salmonella enterica subsp. enterica serovar Paratyphi B. Kind of assay: Bactericidal activity against Salmonella paratyphi B after 24 hrs by two fold dilution method. It is filed as functional. The procedure, abridged:
as §4

Assay [26] has as its system Shigella flexneri. Kind of assay: Bactericidal activity against Shigella flexneri MTCC 1457 after 24 hrs by two fold dilution method. It is filed as functional. Conditions: MTCC 1457, 24 h. The essentials:
as §4

Assay [27] has as its system Pseudomonas aeruginosa. Kind of assay: Bactericidal activity against Pseudomonas aeruginosa MTCC 741 after 24 hrs by two fold dilution method. Conditions: MTCC 741, 24 h. It is filed as functional. The procedure, abridged:
as §4

Assay [28] concerns Candida albicans. Nature of the assay: Fungicidal activity against Candida albicans MTCC 227 after 48 to 72 hrs by two fold dilution method. It is filed as functional.
The test system of assay [29] is Malassezia pachydermatis. Nature of the assay: Fungicidal activity against Malassezia pachydermatis after 48 to 72 hrs by two fold dilution method. It is filed as functional.
In assay [30] the test system is Bacillus subtilis. Nature of the assay: Antimicrobial activity against Bacillus subtilis MTCC 441 at 1 mg/disc after 24 hrs by disc diffusion assay. It is filed as functional. The procedure, abridged: as §1
Assay [31] concerns Micrococcus luteus. Kind of assay: Antimicrobial activity against Micrococcus luteus MTCC 106 at 1 mg/disc after 24 hrs by disc diffusion assay. It is filed as functional. The procedure, abridged:
as §1

Assay [32] relates to Klebsiella aerogenes. Nature of the assay: Antimicrobial activity against Enterobacter aerogenes MTCC 111 at 1 mg/disc after 24 hrs by disc diffusion assay. It counts as functional. The essentials:
as §1

Assay [33] has as its system Staphylococcus aureus. Kind of assay: Antimicrobial activity against Staphylococcus aureus MTCC 96 at 1 mg/disc after 24 hrs by disc diffusion assay. It is filed as functional. The essentials: as §1
The subject of assay [34] is Salmonella typhimurium. Nature of the assay: Antimicrobial activity against Salmonella typhimurium MTCC 1251 at 1 mg/disc after 24 hrs by disc diffusion assay. It counts as functional, Salmonella enterica subsp. enterica serovar Typhimurium. The procedure, abridged:
as §1

Assay [35] deals with Klebsiella pneumoniae. Nature of the assay: Antimicrobial activity against Klebsiella pneumoniae MTCC 109 at 1 mg/disc after 24 hrs by disc diffusion assay. It counts as functional. The procedure, abridged:
as §1

Assay [36] has as its system Proteus vulgaris. Kind of assay: Antimicrobial activity against Proteus vulgaris MTCC 1771 at 1 mg/disc after 24 hrs by disc diffusion assay. It is filed as functional. The procedure, abridged:
as §1

In assay [37] the test system is Staphylococcus aureus. Nature of the assay: Antimicrobial activity against […] Staphylococcus aureus MTCC 96 at 1 mg/disc after 24 hrs by disc diffusion assay. It counts as functional. The procedure, abridged:
as §1

In assay [38] the test system is Salmonella enterica subsp. enterica serovar Paratyphi B. Kind of assay: Antimicrobial activity against Salmonella paratyphi B at 1 mg/disc after 24 hrs by disc diffusion assay. It counts as functional. The essentials: as §1
For assay [39], the system named is Shigella flexneri. Kind of assay: Antimicrobial activity against Shigella flexneri MTCC 1457 at 1 mg/disc after 24 hrs by disc diffusion assay. It counts as functional. The essentials:
as §1

These results are taken from ChEMBL document CHEMBL3352188, “Synthesis, antimicrobial and molecular docking studies of enantiomerically pure N-alkylated β-amino alcohols from phenylpropanolamines” (2014).

In brackets after ≈: the same amount, converted by molar mass. Activity calls are given as the source filed them.

As to `CC[C@@H](N[C@@H](C)[C@H](O)c1ccccc1)c1ccccc1.Cl`, the “inhibition zone (IZ)” value is recorded as 18 mm with Pseudomonas aeruginosa [1]; 22 mm in the assay on Candida albicans [2]; 24 mm in the assay on Malassezia pachydermatis [3]; 20 mm in the assay on Bacillus subtilis [30]; 21 mm in the assay with Micrococcus luteus [31]; 21 mm in the assay with Klebsiella aerogenes [32]. For the same compound, the “inhibition zone (IZ)” value was determined as 22 mm in the assay with Staphylococcus aureus [33]; 20 mm with Salmonella typhimurium [34]; 23 mm in the assay on Klebsiella pneumoniae [35]; 21 mm in the assay with Proteus vulgaris [36]; 20 mm with Staphylococcus aureus [37]; 19 mm in assay [38]. The “inhibition zone (IZ)” value in the assay with Shigella flexneri [39] was 21 mm. Further, the MIC against Bacillus subtilis [4] amounted to 31.2 µg/mL; in the assay with Micrococcus luteus [5], 31.2 µg/mL; against Klebsiella aerogenes [6], 31.2 µg/mL; in the assay with Staphylococcus aureus [7], 31.2 µg/mL; in the assay with Salmonella typhimurium [8], 31.2 µg/mL; in the assay with Klebsiella pneumoniae [9], 15.6 µg/mL. For the same compound, the MIC worked out at 31.2 µg/mL in the assay on Proteus vulgaris [10]; 31.2 µg/mL against Staphylococcus aureus [11]; 62.5 µg/mL in assay [12]; 15.6 µg/mL in the assay with Shigella flexneri [13]; 62.5 µg/mL in the assay with Pseudomonas aeruginosa [14]; 31.2 µg/mL with Candida albicans [15]. Further, the MIC in the assay on Malassezia pachydermatis [16] amounted to 31.2 µg/mL. In addition, the MBC with Bacillus subtilis [17] came out at 31.2 µg/mL; with Micrococcus luteus [18], 62.5 µg/mL; against Klebsiella aerogenes [19], 62.5 µg/mL; against Staphylococcus aureus [20], 31.2 µg/mL; against Salmonella typhimurium [21] it was 31.2 µg/mL; in the assay with Klebsiella pneumoniae [22], 15.6 µg/mL. Besides, the MBC was 31.2 µg/mL against Proteus vulgaris [23]; 31.2 µg/mL against Staphylococcus aureus [24]; 125 µg/mL in [25]; 31.2 µg/mL against Shigella flexneri [26]; 62.5 µg/mL in the assay on Pseudomonas aeruginosa [27]. Besides, the MFC with Candida albicans [28] and against Malassezia pachydermatis [29] was 31.2 µg/mL throughout.
Turning to `CC[C@H](C)N[C@H](C)[C@@H](O)c1ccccc1.Cl` (mixture of isomers), the “inhibition zone (IZ)” value with Pseudomonas aeruginosa [1], in the assay with Malassezia pachydermatis [3], with Micrococcus luteus [31], in the assay with Salmonella typhimurium [34] and with Proteus vulgaris [36] was 10 mm throughout. For the same compound, the “inhibition zone (IZ)” value in the assay with Candida albicans [2], in the assay with Bacillus subtilis [30], in the assay on Klebsiella aerogenes [32], in the assay on Staphylococcus aureus [33], in the assay with Klebsiella pneumoniae [35] and with Staphylococcus aureus [37] was “inactive” throughout. Moreover, the “inhibition zone (IZ)” value (in assay [38]; in the assay with Shigella flexneri [39]) was “inactive” each time.
`CC(=O)N1CCN(c2ccc(OCC3COC(Cn4ccnc4)(c4ccc(Cl)cc4Cl)O3)cc2)CC1` (stereo unspecified) [KETOCONAZOLE]: the “inhibition zone (IZ)” value in the assay on Candida albicans [2] is given as 28 mm; in the assay on Malassezia pachydermatis [3] it was 26 mm. Besides, the MIC with Candida albicans [15] and in the assay on Malassezia pachydermatis [16] was 25 µg/mL (≈ 47 µM) in each case.

Usually MIC stands for the smallest concentration in the dilution series that meets the test's criterion for growth inhibition. A high value points to a need for much substance. Broadly, the MBC is the lowest tested concentration that kills the bacteria rather than only halting them. Read a low MBC as greater bactericidal potency. The MFC is the lowest tested concentration that kills the fungus rather than only halting it.
